In ChEMBL document CHEMBL3774382, “Design and synthesis of small molecule-sulfotyrosine mimetics that inhibit HIV-1 entry” (Bioorg Med Chem, 2016):

What was measured:
[1] = test system: Human immunodeficiency virus 1; assay: Antiviral activity against HIV1 CXCR4-tropic strain HxB2 infected in human 293T cells at 400 uM after 48 hrs by neutralization assay; assay type: functional, organism-based
Method in brief: (§1)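 Env-pseudotyped virus made by transfecting 293T cells with SG3denv plus an HIV-1 env plasmid. Medium changed at 24 h, supernatant harvested at 48 h, 0.45 μm filtered, stored at −80 °C. Two-fold serial inhibitor dilutions mixed with virus, then TZM-bl cells added. Incubated at 37 °C, 5% CO₂, fresh medium at 24 h. Luciferase read after lysis at 48 h post-infection. Single round. Tested up to 400 μM.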

[2] = test system: Human immunodeficiency virus 1; assay: Antiviral activity against HIV1 dual CXCR4/CCR5-tropic strain 89.6 infected in human 293T cells after 48 hrs by neutralization assay; assay type: functional, organism-based; details: Human immunodeficiency virus 1, 89.6, HEK-293T; method in brief: as §1
[3] = test system: Human immunodeficiency virus 1; assay: Antiviral activity against HIV1 JRCSF infected in human 293T cells after 48 hrs by neutralization assay; assay type: functional, cell-based; details: Human immunodeficiency virus 1, JRCSF ISOLATE, HEK-293T; method in brief: as §1
[4] = test system: Human immunodeficiency virus 1; assay: Antiviral activity against HIV1 NL4-3 infected in human 293T cells after 48 hrs by neutralization assay; assay type: functional, organism-based; details: Human immunodeficiency virus 1, NL4-3, HEK-293T; method in brief: as §1
[5] = test system: Human immunodeficiency virus 1; assay: Antiviral activity against HIV1 CCR5-tropic strain YU2 infected in human 293T cells at 400 uM after 48 hrs by neutralization assay; assay type: functional, cell-based, isolate YU2; method in brief: as §1
[6] = test system: Human immunodeficiency virus 1; assay: Antiviral activity against HIV1 CXCR4-tropic strain HxB2 infected in human 293T cells after 48 hrs by neutralization assay; assay type: functional, organism-based; details: Human immunodeficiency virus 1, HxB2, HEK-293T; method in brief: as §1
[7] = test system: Human immunodeficiency virus 1; assay: Antiviral activity against HIV1 CCR5-tropic strain YU2 infected in human 293T cells after 48 hrs by neutralization assay; assay type: functional, cell-based; details: Human immunodeficiency virus 1, isolate YU2, HEK-293T; method in brief: as §1
293T [8] = assay: Inhibition of envelope gp120 in CCR5-tropic HIV1 YU2 infected in human 293T cells assessed as dose reduction index ratio at 1: 10 at 1:10 inhibitor to CCR5 Nt sulfated peptide (2 to 18) by single round neutralization assay; assay type: cell-based; details: Human immunodeficiency virus type 1 (isolate YU2)
Method in brief: (§2)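 Single-round YU2 pseudovirus neutralization in TZM-bl cells with luciferase read-out. Virus treated with inhibitor alone, with sulfated CCR5 N-terminal peptide 2–18 alone, or with a constant-ratio mixture, two-fold serial dilutions starting near 30× the single-agent IC₅₀. The ratio approximates the ratio of single-agent IC₅₀s. Analysed by the Chou–Talalay method. DRI is IC₅₀ alone divided by IC₅₀ in combination. CI below 1, equal to 1 and above 1 mean synergy, additivity and antagonism.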

[9] = Cytotoxicity against human TZM-bl cells; assay type: cell-based; details: read-out: LC50 (the source's name)
293T [10] = assay: Inhibition of envelope gp120 in CCR5-tropic HIV1 YU2 infected in human 293T cells assessed as combination index at 1: 10 at 1:10 inhibitor to CCR5 Nt sulfated peptide (2 to 18) by single round neutralization assay; assay type: cell-based; details: Human immunodeficiency virus type 1 (isolate YU2); method in brief: as §2
[11] = Therapeutic index, ratio of LC50 for human TZM-bl cells to IC50 for HIV1; assay type: cell-based; details: read-out: TI
[12] = Cytotoxicity against human TZM-bl cells at 500 uM; assay type: cell-based
[13] = Binding affinity to HIV immobilized envelop gp120 at 80 to 350 uM by surface plasmon resonance analysis; design: species or system Human immunodeficiency virus
[14] = test system: Human immunodeficiency virus 1; assay: Antiviral activity against HIV1 JRCSF infected in human 293T cells after at 400 uM 48 hrs by neutralization assay; assay type: functional, cell-based, JRCSF ISOLATE; method in brief: as §1
[15] = test system: Human immunodeficiency virus 1; assay: Antiviral activity against HIV1 dual CXCR4/CCR5-tropic strain 89.6 infected in human 293T cells at 400 uM after 48 hrs by neutralization assay; assay type: functional, organism-based; method in brief: as §1
[16] = Cytotoxicity against human TZM-bl cells at 200 to 500 uM; assay type: cell-based
[17] = test system: Human immunodeficiency virus 1; assay: Antiviral activity against HIV1 CCR5-tropic strain YU2 infected in human 293T cells at 500 uM after 48 hrs by neutralization assay; assay type: functional, cell-based, isolate YU2

| IC50 [2] [µM] | IC50 [3] [µM] | IC50 [4] [µM] | IC50 [6] [µM] | IC50 [7] [µM] | Structure (SMILES) | other results |
| --- | --- | --- | --- | --- | --- | --- |
| – | 35.5 | – | 29.3 | 148 | O=C1/C(=N\Nc2cc(S(=O)(=O)O)cc3cc(S(=O)(=O)O)cc(S(=O)(=O)O)c23)C(c2ccccc2)=NN1c1nc(-c2ccccc2)cs1 | – |
| – | 32.3 | – | 18.7 | 80.8 | COc1ccc(-c2csc(N3N=C(c4ccccc4)/C(=N/Nc4cc(S(=O)(=O)O)cc5cc(S(=O)(=O)O)cc(S(=O)(=O)O)c45)C3=O)n2)cc1 | Activity [12]: Non-toxic; selectivity ratio [11]: > 30 |
| – | 26.1 | – | 19.7 | 91.9 | CC1=NN(c2nc(-c3ccc(C(F)(F)F)cc3)cs2)C(=O)/C1=N\Nc1cc(S(=O)(=O)O)cc2cc(S(=O)(=O)O)cc(S(=O)(=O)O)c12 | – |
| 8.4 | 30.7 | 7.1 | 3.6 | 43.7 | O=C1/C(=N\Nc2ccc3c(S(=O)(=O)O)cc(S(=O)(=O)O)cc3c2)C(c2ccccc2)=NN1c1nc(-c2ccccc2)cs1 | Kd [13]: 350 µM |
| – | 30.8 | – | 28.9 | 80.6 | O=C1/C(=N\Nc2cc(S(=O)(=O)O)cc3cc(S(=O)(=O)O)cc(S(=O)(=O)O)c23)C(c2ccccc2)=NN1c1nc(-c2ccc(C(F)(F)F)cc2)cs1 | – |
| 6.7 | 19.5 | 10.2 | 12 | 30.9 | O=C1/C(=N\Nc2ccc3c(S(=O)(=O)O)cc(S(=O)(=O)O)cc3c2)C(c2ccccc2)=NN1c1nc(-c2nccs2)cs1 | – |
| 101 | 64.8 | 33.1 | 51.1 | 137 | CC1=NN(c2nc(-c3ccccc3)cs2)C(=O)/C1=N\Nc1ccc2c(S(=O)(=O)O)cc(S(=O)(=O)O)cc2c1 | – |
| 2.9 | 9.9 | 3.6 | 2.5 | 30.7 | COc1ccc(OC)c(-c2csc(N3N=C(c4ccccc4)/C(=N/Nc4ccc5c(S(=O)(=O)O)cc(S(=O)(=O)O)cc5c4)C3=O)n2)c1 | Activity [12]: Non-toxic; selectivity ratio [11]: 16 |
| 14.8 | 29.8 | 10.7 | 14.2 | 52.8 | O=C1/C(=N\Nc2ccc3c(S(=O)(=O)O)cc(S(=O)(=O)O)cc3c2)C(c2ccccc2)=NN1c1nc(-c2ccc(OC(F)(F)F)cc2)cs1 | – |
| – | 27 | – | 22.5 | 47.6 | COc1ccc(-c2csc(N3N=C(C)/C(=N/Nc4cc(S(=O)(=O)O)cc5cc(S(=O)(=O)O)cc(S(=O)(=O)O)c45)C3=O)n2)cc1 | – |

The next lines start with the compound.

| Structure (SMILES) | IC50 [2] [µM] | IC50 [3] [µM] | IC50 [4] [µM] | IC50 [6] [µM] | IC50 [7] [µM] | other results |
| --- | --- | --- | --- | --- | --- | --- |
| CC1=NN(c2nc(C(F)(F)F)cs2)C(=O)/C1=N\Nc1ccc2c(S(=O)(=O)O)cc(S(=O)(=O)O)cc2c1 | 79.7 | 83.3 | 80.1 | – | – | IC50 [1]: Not Active; IC50 [5]: Not Active |
| O=C1/C(=N\Nc2ccc3c(S(=O)(=O)O)cc(S(=O)(=O)O)cc3c2)C(c2ccccc2)=NN1c1nc(-c2ccc3c(c2)OCCO3)cs1 | 8.9 | 14.9 | 7.7 | 5.2 | 22.3 | Ratio (293T [8]): 1.2; CC50 [9]: 70 µM; CI (293T [10]): 1.9; selectivity ratio [11]: < 10 |
| CC1=NN(c2nc(-c3ccc(C(F)(F)F)cc3)cs2)C(=O)/C1=N/Nc1ccc(S(=O)(=O)O)cc1 | – | – | – | – | 139 | – |
| COc1ccc(-c2csc(N3N=C(C(F)(F)F)/C(=N/Nc4ccc5c(S(=O)(=O)O)cc(S(=O)(=O)O)cc5c4)C3=O)n2)cc1 | – | – | 104 | 80 | 298 | IC50 [14]: Not Active; IC50 [15]: Not Active |
| CC1=NN(c2nc(-c3ccc(C)cc3)cs2)C(=O)/C1=N\Nc1ccc(S(=O)(=O)O)cc1 | – | – | – | – | 126 | – |
| COCC1=NN(c2nc(-c3ccc(OC)cc3)cs2)C(=O)/C1=N\Nc1ccc2c(S(=O)(=O)O)cc(S(=O)(=O)O)cc2c1 | 22.3 | 36.2 | 15.6 | 10.1 | 74.9 | – |
| COc1ccc(-c2csc(N3N=C(C)/C(=N/Nc4ccc5c(S(=O)(=O)O)cc(S(=O)(=O)O)cc5c4)C3=O)n2)cc1 | 9.2 | 22.1 | 7 | 8.1 | 53.8 | Activity [12]: Non-toxic; selectivity ratio [11]: > 30 |
| CC1=NN(c2nc(-c3ccccc3)cs2)C(=O)/C1=N\Nc1cc(S(=O)(=O)O)cc2cc(S(=O)(=O)O)cc(S(=O)(=O)O)c12 | – | 47.6 | – | 36.8 | – | CC50 [9]: 200 µM; Activity [16]: Toxic; selectivity ratio [11]: < 10; IC50 [5]: Not Active |
| CC1=NN(c2nc(-c3cccc(Cl)c3)cs2)C(=O)/C1=N/Nc1ccc(S(=O)(=O)O)cc1 | – | – | – | – | 432 | – |
| COc1ccc(-c2csc(N3N=C(C)/C(=N\Nc4ccc(CS(=O)(=O)O)cc4)C3=O)n2)cc1 | – | – | – | – | – | IC50 [17]: Not Active |
| CC1=NN(c2nc(-c3ccc(OC(F)(F)F)cc3)cs2)C(=O)/C1=N/Nc1ccc(S(=O)(=O)O)cc1 | – | – | – | – | 400 | – |
| CC1=NN(c2nc(-c3ccc(O)c(O)c3)cs2)C(=O)/C1=N/Nc1ccc(S(=O)(=O)O)cc1 | – | – | – | – | 512 | – |
| COc1ccc(-c2csc(N3N=C(c4ccccc4)/C(=N/Nc4ccc5c(S(=O)(=O)O)cc(S(=O)(=O)O)cc5c4)C3=O)n2)cc1 | 3.2 | 10.2 | 5.8 | 7.5 | 24.7 | Ratio (293T [8]): 1.3; CC50 [9]: 200 µM; Kd [13]: 80 µM; Activity [16]: Toxic; CI (293T [10]): 2.3; selectivity ratio [11]: 10 |
| COc1ccc(-c2csc(N3N=C(COc4ccccc4)/C(=N/Nc4ccc5c(S(=O)(=O)O)cc(S(=O)(=O)O)cc5c4)C3=O)n2)cc1 | 14.6 | 24.1 | 11.2 | 9.4 | 62.4 | – |
| COc1ccc(OC)c(-c2csc(N3N=C(C)/C(=N\Nc4ccc(S(=O)(=O)O)cc4)C3=O)n2)c1 | – | – | – | – | 189 | – |
| O=C1/C(=N\Nc2ccc(S(=O)(=O)O)cc2)C(c2ccccc2)=NN1c1nc(-c2ccccc2)cs1 | – | – | – | – | – | Activity [12]: Non-toxic |
| O=C1/C(=N\Nc2ccc3c(S(=O)(=O)O)cc(S(=O)(=O)O)cc3c2)C(c2ccccc2)=NN1c1nc(C(F)(F)F)cs1 | 2.4 | 5.8 | 6.3 | 6.8 | 27.9 | CC50 [9]: 370 µM; Activity [16]: Toxic; selectivity ratio [11]: 13 |
| CC1=NN(c2nc(-c3ccc(S(=O)(=O)O)cc3)cs2)C(=O)/C1=N/Nc1ccc(S(=O)(=O)O)cc1 | – | – | – | – | – | IC50 [17]: Not Active |
| CN(C)c1ccc(-c2csc(N3N=C(c4ccccc4)/C(=N/Nc4ccc5c(S(=O)(=O)O)cc(S(=O)(=O)O)cc5c4)C3=O)n2)cc1 | 3.8 | 8 | 2.9 | 1.1 | 23.8 | Ratio (293T [8]): 1.2; CC50 [9]: 330 µM; CI (293T [10]): 2.5; selectivity ratio [11]: 13 |
